# An excerpt weighted towards active compounds, which were near 1.3% of everything screened.
# Rad51 HR inh = human RAD51 strand exchange inhibitors, primary screen, biochemical, fluorescence; DNA repair protein RAD51 homolog 1 (Homo sapiens), Q06609; hRad51 DNA strand exchange, fluorescence dequenching; inhibition, % at 10 µM; actives 0.085% (n = 200,000); AID 1385, 2008;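 active means inhibition above 40% at the single screening dose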;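 further: 0% = DMSO control wells and 100% = blanks with heterologous ssDNA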
#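 Test system: preformed human Rad51 ssDNA filaments. Compound dosing: single dose, 10 µM final compound. Incubation: filaments 15 min 37 °C, then compound 30 min. Technique: FRET fluorescence dequenching, excitation 485 nm, emission 520 nm. Read-out basis: percent inhibition from fluorescence, normalised to plate control and blank means. Benchmarks: plate controls and plate blanks.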
# Hck-Nef inh = inhibitors of Nef-activated human Hck kinase, primary screen, biochemical, Z-Lyte FRET, 384-well, Hck-YEEI; inhibition, % at 20 µM; Tyrosine-protein kinase HCK (Homo sapiens), P08631; Recombinant Hck-YEEI plus Nef, Z-Lyte FRET kinase assay; actives 0.68% (n = 220,000);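 active means Hck-Nef kinase inhibition above about 50%, limit read from the data; inactive means inhibition below that limit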;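 further: 0% = DMSO with Hck plus Nef and 100% = Hck alone without Nef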
# Target sequence (P08631 whole entry, looked up): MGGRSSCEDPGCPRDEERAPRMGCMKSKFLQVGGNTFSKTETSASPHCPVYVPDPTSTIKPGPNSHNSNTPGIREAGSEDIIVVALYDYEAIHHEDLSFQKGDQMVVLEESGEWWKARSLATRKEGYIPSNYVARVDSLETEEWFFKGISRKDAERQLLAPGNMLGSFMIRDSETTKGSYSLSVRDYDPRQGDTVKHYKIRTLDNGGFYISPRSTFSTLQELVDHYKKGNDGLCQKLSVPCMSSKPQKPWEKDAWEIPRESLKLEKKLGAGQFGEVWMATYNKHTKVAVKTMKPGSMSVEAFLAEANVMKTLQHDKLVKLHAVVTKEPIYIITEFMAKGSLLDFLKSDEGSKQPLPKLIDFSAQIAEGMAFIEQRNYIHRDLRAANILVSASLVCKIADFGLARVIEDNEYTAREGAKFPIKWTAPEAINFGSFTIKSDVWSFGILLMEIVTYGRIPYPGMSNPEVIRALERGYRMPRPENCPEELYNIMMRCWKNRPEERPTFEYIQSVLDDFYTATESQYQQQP
# Mdm2 ligase inh = MDM2-luciferase reporter signal enhancers, primary screen, MDM2 E3 ligase inhibitor project, cell-based, luminescence, 1536-well; E3 ubiquitin-protein ligase Mdm2 (Homo sapiens), Q00987; cell-based MDM2 ubiquitination luciferase reporter, 2 h; 0 = plate control, 100 = twice control, blank-subtracted; signal enhancement, % at 5 µM; actives 0.11% (n = 210,000);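 active means signal enhancement of 30% or more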;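 further: luminescence tracks abundance of the self-degrading MDM2-luciferase fusion protein; higher signal means inhibition of MDM2 E3 ligase activity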
#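 Assay system: stable mammalian line carrying autodegrading MDM2–luciferase fusion reporter; Input: 2000 cells in each well; Compound dosing: single-point 5 µM; Schedule: 2 h compound exposure at 37 °C; Signal: SteadyLite luciferase luminescence after 15 min room-temperature reagent incubation; Evaluation: % luminescence enhancement versus blank-corrected plate control mean; Benchmarks: plate controls and plate blanks.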
# PKD1 inh = inhibitors of human PKD1 kinase, biochemical, fluorescence polarization; PKD1 kinase fluorescence polarization assay; inhibition, % (no concentration beside the values); actives 0.056% (n = 200,000); AID 797, 2007; in the data active means inhibition above about 50%
# H9c2 TAG inh = inhibitors of triacylglycerol accumulation, primary screen, cell-based, uHTS, fluorescence, H9c2. H9c2 cells, Nile Red lipid (TAG) fluorescence; cells loaded with 200 µM oleic acid. inhibition, % at 12.5 µM. actives 0.66% (n = 230,000);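 active means pattern-corrected inhibition of lipid staining of at least 50% with the nuclear-stain viability signal not falling by more than 50%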;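 further: 0% = DMSO wells and 100% = triacsin C control wells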
# PERK inhibitor = block of dimerizer-induced PERK translation repression, primary screen, PERK inhibitor project, CHO PERK-DD cells, SEAP luminescence, HTS; Eukaryotic translation initiation factor 2-alpha kinase 3 (Homo sapiens), Q9NZJ5; CHO PERK-DD fusion, SEAP luminescence translation reporter; inhibition, % at 5.6 µM; actives 0.17% (n = 220,000); AID 1416, 2008;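 active means inhibition above the mean inhibition of all tested compounds plus 3 SD, set separately per screening campaign, cut at about 2.9% in these data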;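 further: PERK kinase domain activated by AP20187 dimerizer at 100 nM; 0% = DMSO with dimerizer and 100% = rapamycin at 8.4 µM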
# Hck Nef conf = retest of Hck:Nef kinase inhibitor hits, confirmation, biochemical, Z-Lyte FRET, 384-well, p-Tyr peptide counterscreen; AID 463188, 2010; actives 28% (n = 1,300); Recombinant Hck-YEEI:Nef, Z-Lyte FRET kinase assay; shares compounds with Hck-Nef inh; calls only at 10 µM;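 active means average inhibition of at least 50%, with Z-scores no higher than 3 in both the phospho-tyrosine peptide and fluorescence counterscreens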
# TAG conf = triacylglycerol accumulation inhibitors, retest, confirmation, cell-based, single concentration, Nile Red fluorescence, H9c2; shares compounds with H9c2 TAG inh; H9c2 lipid accumulation; cells loaded with 200 µM oleic acid; inhibition, % at 12.5 µM; actives 71% (n = 990); AID 651629, 2012;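 active means mean inhibition across replicates of 40% or more; inactive means mean inhibition below 40%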;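 further: plate controls were DMSO only wells for no effect and Triacsin C treated wells for full effect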
# Starred values were filed as active, the others as inactive; i = inactive; · = no result shown; + = active, no number.
SMILES,Rad51 HR inh,Hck-Nef inh,Mdm2 ligase inh,PKD1 inh,H9c2 TAG inh,PERK inhibitor,TAG conf,others
CCCCCCC(C)(C)c1ccc([C@@H]2C[C@H](O)CC[C@H]2CCCO)c(O)c1,·,·,·,·,106*,·,116*,
O=C1NC(=O)C(=Cc2ccc(OCCOc3ccc([N+](=O)[O-])cc3)cc2)C(=O)N1,-1,63*,9,-5,-4,0,·,Hck Nef conf=i
COC(=O)C1=C(c2ccc(OC)c(OC)c2)C[C@@H]2CC[C@H]1N2C(=O)NC1Cc2ccccc2C1,·,·,·,·,9,·,·,
Cc1ccc(N2C(=O)NC(=O)/C(=C\c3ccoc3)C2=O)cc1,-58,5,-8,1,4,-1,·,
CC1CC(C)(O)CC(C(O)CC2CC(=O)NC(=O)C2)C1=O (stereo not given),·,·,·,·,89,·,·,
COc1ccc2[nH]c(C)c(CCNCc3cn(C)c4ccccc34)c2c1,·,·,·,·,56*,·,46*,
Cc1cc(C=C2C(=O)N(C)C(=O)N(C)C2=O)c(C)n1-c1ccccc1,15,23,-8,-6,0,-1,·,
CN1CSC(=S)N(C)C1,1,0,-5,3,64*,1,64*,
CN1C(=O)C(=Cc2coc3ccccc3c2=O)C(=O)N(C)C1=O,19,81*,-13,·,0,-1,·,Hck Nef conf=+
CC(N)C(=O)NC1C2C(=C(O)CC(O)C2O)C(=O)OC1(C)C(Cl)Cl (stereo not given),·,·,·,·,89,·,·,
COC(=O)C1=C(c2cccc(OC)c2OC)C[C@@H]2CC[C@H]1N2C(=O)NC(C)C,3,·,·,·,-11,·,·,
Cn1cccc1/C=C1\C(=O)NC(=O)N(Cc2ccco2)C1=O,-4,37,-4,0,3,1,·,
COc1ccc(C2=CC(c3ccc4c(c3)OCO4)c3c(c4ccccc4oc3=O)O2)cc1OC (stereo not given),·,·,·,·,61*,·,60*,
O=C1CC(=O)N(c2ccccc2)C(=O)N1,·,·,·,·,-9,·,·,
Nc1ccc2ccccc2c1,·,·,·,·,12,·,·,
COC(=O)C1=C(c2ccc(OCc3ccccc3)cc2)C[C@@H]2CC[C@H]1N2C(=O)NCc1ccc(C(C)(C)C)cc1,·,·,·,·,70*,·,75*,
CC1(C)CN=C(NCc2ccccc2Cl)S1,-1,-1,8,-1,16,0,·,
O=c1c2ccccc2[se]n1-c1ccccc1,-3,102*,·,-7,-2,1,·,Hck Nef conf=+

# Screens as filed in PubChem BioAssay.
